Assay results: publication PMC4543588 (European journal of medicinal chemistry, 2015)
Ends that are not written are not given here.

What was measured:
human NMU2 = human NMU2 (Homo sapiens, UniProt Q9GZQ4); assay: cellular calcium signaling assay, HEK293 cells expressing recombinant human NMU2; type: cell-based
In short: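 HEK293 cells stably expressing human NMU2 were grown to ~90% confluence on poly-D-lysine, loaded 45 min at 37 °C with 2 μM fluo-4-AM in Krebs'-HEPES-BSA (pH 7.4), then equilibrated 5 min. After ligand addition, fluorescence (ex 485/em 520 nm) was read at 0.5 s intervals. Maximal [Ca2+]i change was fitted by four-parameter logistic for EC50. Emax given as % hNmU Emax; mean ± SEM, n≥4.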

human NMU1 = target: T1, human NMU1 (Homo sapiens, UniProt Q9HB89); assay: cellular calcium signaling assay, HEK293 cells expressing recombinant human NMU1; type: cell-based
T1 sequence (Q9HB89 1-426): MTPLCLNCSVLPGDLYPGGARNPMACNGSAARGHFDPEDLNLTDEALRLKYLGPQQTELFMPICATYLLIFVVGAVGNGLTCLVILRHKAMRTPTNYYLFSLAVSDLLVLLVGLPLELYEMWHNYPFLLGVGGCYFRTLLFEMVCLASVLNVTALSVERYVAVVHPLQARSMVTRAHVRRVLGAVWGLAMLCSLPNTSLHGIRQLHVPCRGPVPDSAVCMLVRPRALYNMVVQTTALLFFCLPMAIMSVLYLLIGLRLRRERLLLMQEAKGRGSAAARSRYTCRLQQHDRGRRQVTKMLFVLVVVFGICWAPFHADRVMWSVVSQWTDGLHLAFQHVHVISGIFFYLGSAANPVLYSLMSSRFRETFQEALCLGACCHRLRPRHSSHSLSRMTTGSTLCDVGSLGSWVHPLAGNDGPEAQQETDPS
In short: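 HEK293 cells stably expressing human NMU1, grown to ~90% confluence on poly-D-lysine, loaded 45 min at 37 °C with 2 μM fluo-4-AM in Krebs'-HEPES/0.1% BSA (pH 7.4), then equilibrated 5 min. Ligand added; fluorescence (ex 485/em 520 nm) read every 0.5 s. […] Four-parameter logistic fit gave EC50; Emax as % hNmU; n≥4.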

[1] = s.c. injection ref 39; cited from earlier work
[2] = body distribution analysis in chronically treated DIO mice; type: in vivo, mouse; details: 2.2 mg/kg every 2 days for 28 days
In short: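 Male DIO C57BL/6 mice were given test compound chronically at 2.2 mg/kg (1603 nmoles/kg) every 2 days for 28 days, then killed. Organs and tissues were harvested, weighed and homogenised in 4 volumes of DMSO/ACN (1:1) with 0.1% TFA, then spun 10 min at 13000 rpm. Supernatants were analysed by triple-quadrupole LC/MS with a methylated analog as internal standard.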

[3] = test system: lysophosphatidic acid (LPA); assay: LPA levels in plasma of chronically treated DIO mice; type: in vivo, mouse; details: 1603 nmoles/kg; every 2 or 4 (NM4A) or 7 days (NM4-C16) for 21 days
In short: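 Ad libitum-fed male DIO C57BL/6 mice on a 60% kcal-fat diet (n=8/group) received s.c. vehicle or test compound in a phospholipid-based delivery system, 30 min before dark onset. Dosing was 1603 nmoles/kg every 2 or 4 days (2.2 mg/kg) or every 7 days (2.6 mg/kg) for 21 days. Plasma (100 μL) underwent solid-phase extraction and drying at 30–37 °C, then methanol reconstitution. 18:1, 18:2 and 20:4 LPA were quantified by LC-ESI-MS/MS.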

water solubility = type: physicochemical
[4] = cited from earlier work

Chain of human NMU2 (Q9GZQ4 whole entry): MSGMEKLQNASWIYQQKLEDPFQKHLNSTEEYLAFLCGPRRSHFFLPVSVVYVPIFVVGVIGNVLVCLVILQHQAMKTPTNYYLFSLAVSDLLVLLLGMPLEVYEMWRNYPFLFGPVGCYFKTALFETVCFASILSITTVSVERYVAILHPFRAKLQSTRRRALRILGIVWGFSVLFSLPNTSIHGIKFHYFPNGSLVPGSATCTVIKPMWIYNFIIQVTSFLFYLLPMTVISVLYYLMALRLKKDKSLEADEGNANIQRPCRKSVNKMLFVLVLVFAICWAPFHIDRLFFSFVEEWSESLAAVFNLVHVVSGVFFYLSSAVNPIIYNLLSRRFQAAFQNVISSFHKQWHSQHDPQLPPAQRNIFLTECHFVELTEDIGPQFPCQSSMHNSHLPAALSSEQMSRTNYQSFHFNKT

## Pal-Aib -FL- α^MeF -Arg- Pro-R-N^MeN [NM33]
Human NMU2
  NMU2 Emax at 10 μM as % hNmU Emax: 19.2±2.0 % hNmU Emax
Human NMU1
  NMU1 Emax at 10 μM as % hNmU Emax: 20.6±1.9 % hNmU Emax

## Pal-Aib -FL- α^MeF -Arg- Pro-R-N^MeN [NM36]
Human NMU2
  NMU2 Emax at 10 μM as % hNmU Emax: 28.6±7.9 % hNmU Emax
Human NMU1
  NMU1 Emax at 10 μM as % hNmU Emax: 15.9±6.6 % hNmU Emax

## NmU: endogenous peptide neuromedin U (FRVDEEFQSPFASQSRGYFLFRPRN-NH2; ends and bridges not checked; UniProt P48645 142-166, looked up)
[1]
  half-life after subcutaneous (s.c.) injection: less than 5 min

## Pal-Aib -FL- N^MeF -Arg- Pro-R-N^MeN [NM35]
Human NMU2
  NMU2 Emax at 10 μM as % hNmU Emax: 67.0±16.5 % hNmU Emax
Human NMU1
  NMU1 Emax at 10 μM as % hNmU Emax: 22.9±3.8 % hNmU Emax

## X(C-Ahx -FL- Phe -Arg- Tic-R-Asn-Ahx-C) [NM13]
Human NMU2
  NMU2 Emax at 10 μM as % hNmU Emax: 39.3±8.8 % hNmU Emax
Human NMU1
  NMU1 Emax at 10 μM as % hNmU Emax: 60.4±13.8 % hNmU Emax

## Pal-Aib -FL- Phe-N^MeR- Pro-R-N^MeN [NM31]
Human NMU2
  NMU2 Emax at 10 μM as % hNmU Emax: 17.9±1.5 % hNmU Emax
Human NMU1
  NMU1 Emax at 10 μM as % hNmU Emax: 13.8±2.0 % hNmU Emax

## X(C-Ahx -FL- Phe -Arg- Oic-R-Asn-Ahx-C) [NM12]
Human NMU2
  NMU2 Emax at 10 μM as % hNmU Emax: 70.0±6.0 % hNmU Emax
Human NMU1
  NMU1 Emax at 10 μM as % hNmU Emax: 30.00±6.0 % hNmU Emax

## Pal-Aib -FL- Phe-N^MeR- Pro-R-N^MeN [NM34]
Human NMU2
  NMU2 Emax at 10 μM as % hNmU Emax: 18.4±3.2 % hNmU Emax
Human NMU1
  NMU1 Emax at 10 μM as % hNmU Emax: 19.6±3.2 % hNmU Emax

## CCCCCCCCCCCCCCCCNC(=O)CNCC(=O)NC(C)(C)C(=O)N[C@@H](Cc1ccccc1)C(=O)N[C@@H](CC(C)C)C(=O)N[C@@H](Cc1ccccc1)C(=O)N[C@@H](CCCNC(=N)N)C(=O)N1CCC[C@H]1C(=O)N[C@@H](CCCNC(=N)N)C(=O)N[C@@H](CC(N)=O)C(N)=O [NM4A, Ida^NHPal-Aib -FL- Phe -Arg- Pro-R-Asn]
[2]
  body distribution: highest content of NM4A was detected in the plasma
[3]
  plasma levels of LPA: does not increase plasma levels of LPA
Water solubility
  water solubility: limited water solubility

## Pal-Aib -FL- Phe -Arg- Pro-R-Asn-Aib [NM6]
Human NMU2
  NMU2 Emax at 10 μM as % hNmU Emax: 60.7±12.1 % hNmU Emax
Human NMU1
  NMU1 Emax at 10 μM as % hNmU Emax: 40.6±2.2 % hNmU Emax

## X(C-Ahx -FL- Phe -Arg- Pro-R-Asn-Ahx-C) [NM11]
Human NMU2
  NMU2 Emax at 10 μM as % hNmU Emax: 60.6±11.6 % hNmU Emax
Human NMU1
  NMU1 Emax at 10 μM as % hNmU Emax: 33.7±0.2 % hNmU Emax

## semaglutide
[4]
  plasma half-life: 160 h

## Pal-Aib -FL- N^MeF -Arg- Pro-R-N^MeN [NM32]
Human NMU2
  NMU2 Emax at 10 μM as % hNmU Emax: 15.2±3.8 % hNmU Emax
Human NMU1
  NMU1 Emax at 10 μM as % hNmU Emax: 19.1±1.2 % hNmU Emax
